The RNAGym collection of RNA variant scans (doi:10.1038/nmeth.2970)

B1: NELF-E aptamer (parent)
chain: CCCAACGACUGCCGAGCGAGAUUACGCUUGAGCGCCCCACUGAGGAUGCCCACGGGCGAUUGGGGCACGG

Variants of: B1
Experiment: HiTS-RAP
Settings: with NELF-E (Drosophila)
How it was run: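 Kd came from weighted Hill fits to the first binding curve, with intensities normalised to sequencing intensity and averaged per sequence, keeping only fits whose variance was below 1,000,000. That curve was imaged on an Illumina GAIIx flowcell, where sequenced aptamer DNA templates with a T7 promoter and ter site had been transcribed in situ by T7 RNA polymerase and halted by GST-Tus (30 minutes, 37°C). Before each image, clusters equilibrated for 30 minutes at room temperature with NELF-E-mOrange at 0.064 to 1000 nM in HEPES binding buffer.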

| Variant | Kd [nM] |
| --- | --- |
| CCCAACGAGUGCCGAGCGAGGUUACGCUUGAGCGCCCCACUGAGGAUGCCCACGGGCGAUUGGGGCACGG [C9G A21G] | 6.86 |
| CCCAACGAGUGCCGAGCGAGUUUACGCUUGAGCGCCCCACUGAGGAUGCCCACGGGCGAUUGGGGCACGG [C9G A21U] | 6.36 |
| CCCAACGUCUGCCGAGCGAGAUUACGCUUGAGCGCCCCACUGAGGAUGCCCACGGACGAUUGGGGCACGG [A8U G56A] | 16.7 |
| CCCAACGUCUGCCGAGCGAGAUUACGCUUGAGCGCCCCACUGAGGAUGCCCACGGUCGAUUGGGGCACGG [A8U G56U] | 6.41 |
| CCCAACGUCUGCCGAGCGAGAUUACGCCUGAGCGCCCCACUGAGGAUGCCCACGGGCGAUUGGGGCACGG [A8U U28C] | 8.73 |
| CCCAACGUCUGCCGAGCGAGAUUACGCGUGAGCGCCCCACUGAGGAUGCCCACGGGCGAUUGGGGCACGG [A8U U28G] | 7.11 |
| CCCAACGUCUGCCGAGCGAGAUUACGCAUGAGCGCCCCACUGAGGAUGCCCACGGGCGAUUGGGGCACGG [A8U U28A] | 5.05 |
| CCCAACGAGUGCCGAGCGAGAUUGCGCUUGAGCGCCCCACUGAGGAUGCCCACGGGCGAUUGGGGCACGG [C9G A24G] | 5.84 |
| CCCAACGAGUGCCGAGCGAGAUUUCGCUUGAGCGCCCCACUGAGGAUGCCCACGGGCGAUUGGGGCACGG [C9G A24U] | 7.67 |
| CCCAACGUCUGCCGAGCGAGAUUACGCUUGAGCGCCCCACGGAGGAUGCCCACGGGCGAUUGGGGCACGG [A8U U41G] | 6.19 |
| CCCAACGUCUGCCGAGCGAGAUUACGCUUGAGCGCCCCACCGAGGAUGCCCACGGGCGAUUGGGGCACGG [A8U U41C] | 85.6 |
| CCCAACGUCUGCCGAGCGAGAUUACGCUUGAGCGCCCCACUGAGGAUGCCCACGGGCGAUUGUGGCACGG [A8U G63U] | 11.1 |
| CCCAACGUCUGCCGAGCGAGAUUACGCUUGAGCGCCCCACUGAGGAUGCCCACGGGCGAUUGAGGCACGG [A8U G63A] | 15.3 |
| CCCAACGUCUGCCGAGCGAGAUUACGCUUGAGCGCCCCACUGAGGAUGCCCACGGGCGAUUGGGUCACGG [A8U G65U] | 8.03 |
| CCCAACGUCUGCCGAGCGAGAUUACGCUUGAGCGCCCCACUGAGGAUGCCCACGGGCGAUUGGGACACGG [A8U G65A] | 5.1 |
| CCCAACGAGUGCCGAGCGAGAUUACGCUUGAGCGCCCCACUGAGGUUGCCCACGGGCGAUUGGGGCACGG [C9G A46U] | 68.3 |
| CCCAACGAGUGCCGAGCGAGAUUACGCUUGAGCGCCCCACUGAGGGUGCCCACGGGCGAUUGGGGCACGG [C9G A46G] | 47.4 |
| CCCAACGUCUGCCGAGCGAGAUUACGCUCGAGCGCCCCACUGAGGAUGCCCACGGGCGAUUGGGGCACGG [A8U U29C] | 6.56 |
| CCCAACGUCUGCCGAGCGAGAUUACGCUGGAGCGCCCCACUGAGGAUGCCCACGGGCGAUUGGGGCACGG [A8U U29G] | 5.87 |
| CCCAACGUCUGCCGAGCGAGAUUACGCUAGAGCGCCCCACUGAGGAUGCCCACGGGCGAUUGGGGCACGG [A8U U29A] | 4.61 |

| Variant | Kd [nM] |
| --- | --- |
| CCCAACGAGUGCGGAGCGAGAUUACGCUUGAGCGCCCCACUGAGGAUGCCCACGGGCGAUUGGGGCACGG [C9G C13G] | 5.48 |
| CCCAACGAGUGCAGAGCGAGAUUACGCUUGAGCGCCCCACUGAGGAUGCCCACGGGCGAUUGGGGCACGG [C9G C13A] | 7.19 |
| CCCAACGAGUGCUGAGCGAGAUUACGCUUGAGCGCCCCACUGAGGAUGCCCACGGGCGAUUGGGGCACGG [C9G C13U] | 5.15 |
| CCCAACGAGUGCCGAGCGAGAUUACGCUUGAGCGCCCCACUGAGGAUGCCCACGGGCGAUUGGGGCACGG [C9G] | 5.17 |
| CCCAACGAAUGCCGAGCGAGAUUACGCUUGAGCGCCCCACUGAGGAUGCCCACGGGCGAUUGGGGCACGG [C9A] | 5.07 |
| CCCAACGAGUGCCGAGCGAGAUUACGCUUGAGCGCCCUACUGAGGAUGCCCACGGGCGAUUGGGGCACGG [C9G C38U] | 8.24 |
| CCCAACGAAGGCCGAGCGAGAUUACGCUUGAGCGCCCCACUGAGGAUGCCCACGGGCGAUUGGGGCACGG [C9A U10G] | 5.43 |
| CCCAACGAGUGCCGAGCGAGAUUACGUUUGAGCGCCCCACUGAGGAUGCCCACGGGCGAUUGGGGCACGG [C9G C27U] | 4.83 |
| CCCAACGAGUGCCGGGCGAGAUUACGCUUGAGCGCCCCACUGAGGAUGCCCACGGGCGAUUGGGGCACGG [C9G A15G] | 6.64 |
| CCCAACGAGUGCCGUGCGAGAUUACGCUUGAGCGCCCCACUGAGGAUGCCCACGGGCGAUUGGGGCACGG [C9G A15U] | 7.39 |
| CCCAACGAGUGCCGAGCGAGAUUAGGCUUGAGCGCCCCACUGAGGAUGCCCACGGGCGAUUGGGGCACGG [C9G C25G] | 6.33 |
| CCCAACGAGUGCCGAGCGAGAUUAUGCUUGAGCGCCCCACUGAGGAUGCCCACGGGCGAUUGGGGCACGG [C9G C25U] | 7.05 |
| CCCAACGUCUGCCGAGCGAGAUUACGCUUGAGCGCCCCACUGAGGAUGCCCACGGGCGAUUGGCGCACGG [A8U G64C] | 7.62 |
| CCCAACGUCUGCCGAGCGAGAUUACGCUUGAGCGCCCCACUGAGGAUGCCCACGGGCGAUUGGUGCACGG [A8U G64U] | 9.52 |
| CCCAACGUCUGCCGAGCGAGAUUACGCUUGAGCGCCCCACUGAGGAUGCCCACGGGCGAUUGGAGCACGG [A8U G64A] | 8.34 |
| CCCAACGAGUGCCGAGCGAGAUUACGCUUGAGUGCCCCACUGAGGAUGCCCACGGGCGAUUGGGGCACGG [C9G C33U] | 5.9 |
| CCCAACGUCUGCCGAGCGAGAUUACGCUUGAGCGCCCCACUGAGGAUGCCCACGGGCGAUCGGGGCACGG [A8U U61C] | 71.4 |
| CCCAACGUCUGCCGAGCGAGAUUACGCUUGAGCGCCCCACUGAGGAUGCCCACGGGCGAUAGGGGCACGG [A8U U61A] | 29.9 |
| CCCAACGAGUGCCGAGCGAGAUUACGCUUGAGCGCUCCACUGAGGAUGCCCACGGGCGAUUGGGGCACGG [C9G C36U] | 8.98 |
